According to ChEMBL document CHEMBL3046353, “Synthesis and fungicidal activity of some 5-membered heterocyclic derivatives containing benzimidazoles” (1993):
Calls of active or inactive are those of the source. The rule behind the calls is not given here.

Key:
Abutilon theophrasti [1] = assay: Post-emergence herbicidal activity against Abutilon theophrasti (velvetleaf); type: functional, organism-based
Tetranychus cinnabarinus = assay: Insecticidal activity against Tetranychus cinnabarinus (carmine spider mite); type: functional, organism-based
Convolvulaceae [2] = assay: Post-emergence herbicidal activity against Convolvulaceae (morning glory family); type: functional, organism-based
Sagittaria latifolia [3] = assay: Herbicidal activity against Sagittaria latifolia (broadleaf arrowhead) under paddy conditions; type: functional, organism-based
Avena sativa [4] = assay: Pre-emergence herbicidal activity against Avena sativa; type: functional, organism-based
Echinochloa crus-galli [5] = assay: Post-emergence herbicidal activity against Echinochloa crus-galli (barnyard grass); type: functional, organism-based
Echinochloa crus-galli [6] = assay: Pre-emergence herbicidal activity against Echinochloa crus-galli (barnyard grass); type: functional, organism-based
Rhizoctonia solani = assay: Fungicidal activity against Rhizoctonia solani at 500 ppm after 7 days by poisoned food technique; type: functional; conditions: 168 h, read-out: GI
How it was run: (§1)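 Cultures kept on potato dextrose agar. Each compound, dissolved in acetone, was added to potato dextrose agar at a final 500 ppm (w/v) (poisoned food technique). A disc cut from the periphery of a seven-day-old culture was inoculated onto each set. Control sets held potato dextrose agar only. The read-out is percentage inhibition of fungal growth relative to control.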

Oryza sativa [7] = assay: Herbicidal activity against Oryza sativa (rice) under paddy conditions; type: functional, organism-based
Culex pipiens pallens = assay: Insecticidal activity against Culex pipiens pallens (mosquito) at 3 to 5 ppm; type: functional, organism-based
Abutilon theophrasti [8] = assay: Pre-emergence herbicidal activity against Abutilon theophrasti (velvetleaf); type: functional, organism-based
Musca domestica = assay: Insecticidal activity against Musca domestica (house fly); type: functional, organism-based
Schoenoplectus acutus [9] = assay: Herbicidal activity against Schoenoplectus acutus (hardstem bulrush) under paddy conditions; type: functional, organism-based
Schoenoplectus acutus [10] = assay: Pre-emergence herbicidal activity against Schoenoplectus acutus (hardstem bulrush); type: functional, organism-based
Sagittaria latifolia [11] = assay: Pre-emergence herbicidal activity against Sagittaria latifolia (broadleaf arrowhead); type: functional, organism-based
Schoenoplectus acutus [12] = assay: Post-emergence herbicidal activity against Schoenoplectus acutus (hardstem bulrush); type: functional, organism-based
Avena sativa [13] = assay: Herbicidal activity against Avena sativa under paddy conditions; type: functional, organism-based
Convolvulaceae [14] = assay: Pre-emergence herbicidal activity against Convolvulaceae (morning glory family); type: functional, organism-based
Spodoptera litura = assay: Insecticidal activity against Spodoptera litura; type: functional, organism-based
Echinochloa crus-galli [15] = assay: Herbicidal activity against Echinochloa crus-galli (barnyard grass) under paddy conditions; type: functional, organism-based
Convolvulaceae [16] = assay: Herbicidal activity against Convolvulaceae (morning glory family) under paddy conditions; type: functional, organism-based
Oryza sativa [17] = assay: Pre-emergence herbicidal activity against Oryza sativa (rice); type: functional, organism-based
Oryza sativa [18] = assay: Post-emergence herbicidal activity against Oryza sativa (rice); type: functional, organism-based
Sagittaria latifolia [19] = assay: Post-emergence herbicidal activity against Sagittaria latifolia (broadleaf arrowhead); type: functional, organism-based
Helminthosporium = assay: Fungicidal activity against Helminthosporium oryzae at 500 ppm after 7 days by poisoned food technique; type: functional; conditions: 168 h, read-out: GI; how it was run: as §1
Avena sativa [20] = assay: Post-emergence herbicidal activity against Avena sativa; type: functional, organism-based

Cc1ccc2[nH]c(CSc3nc4ccccc4[nH]3)nc2c1
Activity (Abutilon theophrasti [1]): inactive
Activity (Tetranychus cinnabarinus): inactive
Activity (Convolvulaceae [2]): inactive
Activity (Sagittaria latifolia [3]): inactive
Activity (Avena sativa [4]): inactive
Activity (Echinochloa crus-galli [5]): inactive
Activity (Echinochloa crus-galli [6]): inactive
inhibition of growth at 500 ppm (Rhizoctonia solani): 61.3%
Activity (Oryza sativa [7]): inactive
Activity (Culex pipiens pallens): Active
Activity (Abutilon theophrasti [8]): inactive
Activity (Musca domestica): inactive
Activity (Schoenoplectus acutus [9]): inactive
Activity (Schoenoplectus acutus [10]): inactive
Activity (Sagittaria latifolia [11]): inactive
Activity (Schoenoplectus acutus [12]): inactive
Activity (Avena sativa [13]): inactive
Activity (Convolvulaceae [14]): inactive
Activity (Spodoptera litura): inactive
Activity (Echinochloa crus-galli [15]): inactive
Activity (Convolvulaceae [16]): inactive
Activity (Oryza sativa [17]): inactive
Activity (Oryza sativa [18]): inactive
Activity (Sagittaria latifolia [19]): inactive
inhibition of growth at 500 ppm (Helminthosporium): 81.3%
Activity (Avena sativa [20]): inactive

Nn1c(SCc2nc3ccccc3[nH]2)nnc1-c1ccccc1Cl
Activity (Abutilon theophrasti [1]): inactive
Activity (Tetranychus cinnabarinus): inactive
Activity (Convolvulaceae [2]): inactive
Activity (Sagittaria latifolia [3]): inactive
Activity (Avena sativa [4]): inactive
Activity (Echinochloa crus-galli [5]): inactive
Activity (Echinochloa crus-galli [6]): inactive
inhibition of growth at 500 ppm (Rhizoctonia solani): 39.8%
Activity (Oryza sativa [7]): inactive
Activity (Culex pipiens pallens): Active
Activity (Abutilon theophrasti [8]): inactive
Activity (Musca domestica): inactive
Activity (Schoenoplectus acutus [9]): inactive
Activity (Schoenoplectus acutus [10]): inactive
Activity (Sagittaria latifolia [11]): inactive
Activity (Schoenoplectus acutus [12]): inactive
Activity (Avena sativa [13]): inactive
Activity (Convolvulaceae [14]): inactive
Activity (Spodoptera litura): inactive
Activity (Echinochloa crus-galli [15]): inactive
Activity (Convolvulaceae [16]): inactive
Activity (Oryza sativa [17]): inactive
Activity (Oryza sativa [18]): inactive
Activity (Sagittaria latifolia [19]): inactive
inhibition of growth at 500 ppm (Helminthosporium): 52.3%
Activity (Avena sativa [20]): inactive

Clc1cccc(-c2nnc(SCc3nc4ccccc4[nH]3)s2)c1
Activity (Abutilon theophrasti [1]): inactive
Activity (Tetranychus cinnabarinus): inactive
Activity (Convolvulaceae [2]): inactive
Activity (Sagittaria latifolia [3]): inactive
Activity (Avena sativa [4]): inactive
Activity (Echinochloa crus-galli [5]): inactive
Activity (Echinochloa crus-galli [6]): inactive
inhibition of growth at 500 ppm (Rhizoctonia solani): 89.5%
Activity (Oryza sativa [7]): inactive
Activity (Culex pipiens pallens): Active
Activity (Abutilon theophrasti [8]): inactive
Activity (Musca domestica): inactive
Activity (Schoenoplectus acutus [9]): inactive
Activity (Schoenoplectus acutus [10]): inactive
Activity (Sagittaria latifolia [11]): inactive
Activity (Schoenoplectus acutus [12]): inactive
Activity (Avena sativa [13]): inactive
Activity (Convolvulaceae [14]): inactive
Activity (Spodoptera litura): inactive
Activity (Echinochloa crus-galli [15]): inactive
Activity (Convolvulaceae [16]): inactive
Activity (Oryza sativa [17]): inactive
Activity (Oryza sativa [18]): inactive
Activity (Sagittaria latifolia [19]): inactive
inhibition of growth at 500 ppm (Helminthosporium): 91.2%
Activity (Avena sativa [20]): inactive

Nn1c(SCc2nc3ccccc3[nH]2)nnc1-c1ccncc1
Activity (Abutilon theophrasti [1]): inactive
Activity (Tetranychus cinnabarinus): inactive
Activity (Convolvulaceae [2]): inactive
Activity (Sagittaria latifolia [3]): inactive
Activity (Avena sativa [4]): inactive
Activity (Echinochloa crus-galli [5]): inactive
Activity (Echinochloa crus-galli [6]): inactive
inhibition of growth at 500 ppm (Rhizoctonia solani): 29.3%
Activity (Oryza sativa [7]): inactive
Activity (Culex pipiens pallens): Active
Activity (Abutilon theophrasti [8]): inactive
Activity (Musca domestica): inactive
Activity (Schoenoplectus acutus [9]): inactive
Activity (Schoenoplectus acutus [10]): inactive
Activity (Sagittaria latifolia [11]): inactive
Activity (Schoenoplectus acutus [12]): inactive
Activity (Avena sativa [13]): inactive
Activity (Convolvulaceae [14]): inactive
Activity (Spodoptera litura): inactive
Activity (Echinochloa crus-galli [15]): inactive
Activity (Convolvulaceae [16]): inactive
Activity (Oryza sativa [17]): inactive
Activity (Oryza sativa [18]): inactive
Activity (Sagittaria latifolia [19]): inactive
inhibition of growth at 500 ppm (Helminthosporium): 30%
Activity (Avena sativa [20]): inactive

Cc1ccc2[nH]c(CSc3nnc(-c4ccccc4)n3N)nc2c1
Activity (Abutilon theophrasti [1]): inactive
Activity (Tetranychus cinnabarinus): inactive
Activity (Convolvulaceae [2]): inactive
Activity (Sagittaria latifolia [3]): inactive
Activity (Avena sativa [4]): inactive
Activity (Echinochloa crus-galli [5]): inactive
Activity (Echinochloa crus-galli [6]): inactive
inhibition of growth at 500 ppm (Rhizoctonia solani): 70.5%
Activity (Oryza sativa [7]): inactive
Activity (Culex pipiens pallens): Active
Activity (Abutilon theophrasti [8]): inactive
Activity (Musca domestica): inactive
Activity (Schoenoplectus acutus [9]): inactive
Activity (Schoenoplectus acutus [10]): inactive
Activity (Sagittaria latifolia [11]): inactive
Activity (Schoenoplectus acutus [12]): inactive
Activity (Avena sativa [13]): inactive
Activity (Convolvulaceae [14]): inactive
Activity (Spodoptera litura): inactive
Activity (Echinochloa crus-galli [15]): inactive
Activity (Convolvulaceae [16]): inactive
Activity (Oryza sativa [17]): inactive
Activity (Oryza sativa [18]): inactive
Activity (Sagittaria latifolia [19]): inactive
inhibition of growth at 500 ppm (Helminthosporium): 81.2%
Activity (Avena sativa [20]): inactive

Clc1ccc(-c2nnc(SCc3nc4ccccc4[nH]3)o2)cc1
Activity (Abutilon theophrasti [1]): inactive
Activity (Tetranychus cinnabarinus): inactive
Activity (Convolvulaceae [2]): inactive
Activity (Sagittaria latifolia [3]): inactive
Activity (Avena sativa [4]): inactive
Activity (Echinochloa crus-galli [5]): inactive
Activity (Echinochloa crus-galli [6]): inactive
inhibition of growth at 500 ppm (Rhizoctonia solani): 21.2%
Activity (Oryza sativa [7]): inactive
Activity (Culex pipiens pallens): Active
Activity (Abutilon theophrasti [8]): inactive
Activity (Musca domestica): inactive
Activity (Schoenoplectus acutus [9]): inactive
Activity (Schoenoplectus acutus [10]): inactive
Activity (Sagittaria latifolia [11]): inactive
Activity (Schoenoplectus acutus [12]): inactive
Activity (Avena sativa [13]): inactive
Activity (Convolvulaceae [14]): inactive
Activity (Spodoptera litura): inactive
Activity (Echinochloa crus-galli [15]): inactive
Activity (Convolvulaceae [16]): inactive
Activity (Oryza sativa [17]): inactive
Activity (Oryza sativa [18]): inactive
Activity (Sagittaria latifolia [19]): inactive
inhibition of growth at 500 ppm (Helminthosporium): 39.7%
Activity (Avena sativa [20]): inactive

c1ccc2[nH]c(CSc3nnc(-c4ccncc4)s3)nc2c1
Activity (Abutilon theophrasti [1]): inactive
Activity (Tetranychus cinnabarinus): inactive
Activity (Convolvulaceae [2]): inactive
Activity (Sagittaria latifolia [3]): inactive
Activity (Avena sativa [4]): inactive
Activity (Echinochloa crus-galli [5]): inactive
Activity (Echinochloa crus-galli [6]): inactive
inhibition of growth at 500 ppm (Rhizoctonia solani): 21.3%
Activity (Oryza sativa [7]): inactive
Activity (Culex pipiens pallens): Active
Activity (Abutilon theophrasti [8]): inactive
Activity (Musca domestica): inactive
Activity (Schoenoplectus acutus [9]): inactive
Activity (Schoenoplectus acutus [10]): inactive
Activity (Sagittaria latifolia [11]): inactive
Activity (Schoenoplectus acutus [12]): inactive
Activity (Avena sativa [13]): inactive
Activity (Convolvulaceae [14]): inactive
Activity (Spodoptera litura): inactive
Activity (Echinochloa crus-galli [15]): inactive
Activity (Convolvulaceae [16]): inactive
Activity (Oryza sativa [17]): inactive
Activity (Oryza sativa [18]): inactive
Activity (Sagittaria latifolia [19]): inactive
inhibition of growth at 500 ppm (Helminthosporium): 54.5%
Activity (Avena sativa [20]): inactive

Cc1ccc2[nH]c(CSc3nnc(-c4ccccc4)o3)nc2c1
Activity (Abutilon theophrasti [1]): inactive
Activity (Tetranychus cinnabarinus): inactive
Activity (Convolvulaceae [2]): inactive
Activity (Sagittaria latifolia [3]): inactive
Activity (Avena sativa [4]): inactive
Activity (Echinochloa crus-galli [5]): inactive
Activity (Echinochloa crus-galli [6]): inactive
inhibition of growth at 500 ppm (Rhizoctonia solani): 61.3%
Activity (Oryza sativa [7]): inactive
Activity (Culex pipiens pallens): Active
Activity (Abutilon theophrasti [8]): inactive
Activity (Musca domestica): inactive
Activity (Schoenoplectus acutus [9]): inactive
Activity (Schoenoplectus acutus [10]): inactive
Activity (Sagittaria latifolia [11]): inactive
Activity (Schoenoplectus acutus [12]): inactive
Activity (Avena sativa [13]): inactive
Activity (Convolvulaceae [14]): inactive
Activity (Spodoptera litura): inactive
Activity (Echinochloa crus-galli [15]): inactive
Activity (Convolvulaceae [16]): inactive
Activity (Oryza sativa [17]): inactive
Activity (Oryza sativa [18]): inactive
Activity (Sagittaria latifolia [19]): inactive
inhibition of growth at 500 ppm (Helminthosporium): 65.3%
Activity (Avena sativa [20]): inactive
